What was measured:
[1] = Ratio of Kcat to Km for beta-lactamase TEM-2
Outline: (§1)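 Steady-state kinetics in 100 mM MOPS, pH 7.5, 25 °C. Substrate stocks were made in DMSO and diluted into buffer to a final DMSO below 5%. Initial rates of enzyme-catalysed turnover were followed spectrophotometrically. Steady-state parameters were derived from these initial rates. Buffer hydrolysis of the substrates was measured separately as pseudo-first-order rate constants.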

[2] = Activity at beta-lactamase TEM-2 by spectrophotometry; outline: as §1
[3] = Inhibition of beta-lactamase TEM-2 assessed as inhibition of cephalothin turnover by spectrophotometry
Outline: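 TEM-2 enzyme (0.2 μM) was incubated with 3 mM inhibitor in 100 mM MOPS, pH 7.5, at 25 °C (DMSO below 5% final). Residual activity against 0.2 mM cephalothin was read spectrophotometrically over incubation time. Exponential fitting gave pseudo-first-order inactivation constants, which were converted to second-order rate constants.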

Structure (SMILES)	kcat/Km [1]	Km [2]	kcat [2]	kcat/Km [3]
O=C(O)c1cccc(OC(=O)C2Cc3ccccc3N(Cc3ccccc3)C2=O)c1 (centres undefined)	< 0.9 s⁻¹ M⁻¹			
O=C(CP(=O)(O)Oc1cccc(C(=O)O)c1)NCc1ccccc1				< 1 s⁻¹ M⁻¹
CN(Cc1ccccc1)C(=O)CC(=O)Oc1cccc(C(=O)O)c1	< 0.2 s⁻¹ M⁻¹			
O=C(O)c1cccc(OC(=O)C2CCN(Cc3ccccc3)C2=O)c1 (centres undefined)	0.54 s⁻¹ M⁻¹	> 220 µM	> 1.1 ×10⁻⁴ /s	

Continued, in another order:

kcat/Km [1]	Km [2]	kcat [2]	Structure (SMILES)	kcat/Km [3]
4.7 s⁻¹ M⁻¹	> 200 µM	> 9.4 ×10⁻⁴ /s	O=C(O)c1cccc(OC(=O)C(Cc2ccccc2)C(=O)NCc2ccccc2)c1 (centres undefined)	
1.2 ×10² /s/M	1800 µM	0.21 s⁻¹	O=C(CC(=O)N(Cc1ccccc1)Cc1ccccc1)Oc1cccc(C(=O)O)c1	
1.95 ×10⁴ /s/M	1.42 µM	28 s⁻¹	O=C(CC(=O)Oc1cccc(C(=O)O)c1)NCc1ccccc1	
< 6 s⁻¹ M⁻¹			CO[C@@H](C(=O)NCc1ccccc1)C(=O)Oc1cccc(C(=O)O)c1	
3.6 s⁻¹ M⁻¹	> 200 µM	> 7.2 ×10⁻⁴ /s	C[C@H](C(=O)NCc1ccccc1)C(=O)Oc1cccc(C(=O)O)c1	
